Data published in ChEMBL document CHEMBL4368905, “5,6,7,8-Tetrahydro-1,6-naphthyridine Derivatives as Potent HIV-1-Integrase-Allosteric-Site Inhibitors” (J Med Chem, 2019).

Assays:
[1] = system: Human immunodeficiency virus 1; test: Antiviral activity against wild type HIV-1 NL4-3 infected in human MT2 cells after 5 days by dual luciferase reporter gene assay; assay type: functional, organism-based; settings: Human immunodeficiency virus 1, NL4-3, MT2, 120 h
Method in brief: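 HIV-1 NL4-3 replication (viral outgrowth) in MT-2 cells. EC50 from multiple replicates.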

[2] = Cytotoxicity against human MT2 cells assessed as reduction in cell viability after 4 days by XTT assay; assay type: cell-based
Method in brief: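 Cytotoxicity in MT-2 cells, test compound up to a maximal concentration of 40 μM.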

[3] = Displacement of [3H]-2-tert-butoxy-2-(2-methyl-4-p-tolylquinolin-3-yl)acetic acid from LEDGF/p75 binding site of HIV1 integrase preincubated with radioligand for 1 hr followed by compound addition and measured after 1 hr by microbeta counting assay; parameters: species or system Human immunodeficiency virus 1
Method in brief: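 Displacement of tritiated ligand from the LEDGF/p75 binding site on integrase. IC50 from a single replicate.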

[4] = Clearance in rat at 1 mg/kg, iv or 5 mg/kg, po by LC-MS/MS analysis; assay type: ADME, organism-based; settings: in vivo
Method in brief: (§1)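 Rats dosed 1 mg/kg IV and 5 mg/kg PO. Clearance, Vss and oral bioavailability derived from these profiles.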

[5] = Volume of distribution at steady state in rat at 1 mg/kg, iv or 5 mg/kg, po by LC-MS/MS analysis; assay type: ADME, organism-based; settings: in vivo, read-out: Vdss; method in brief: as §1
[6] = system: Human immunodeficiency virus 1; test: Antiviral activity against HIV-1 NL4-3 harboring integrase T124N mutant infected in human MT2 cells after 5 days by dual luciferase reporter gene assay; assay type: functional, organism-based; settings: Human immunodeficiency virus 1, NL4-3, MT2, 120 h
Method in brief: (§2)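 NL4-3 HIV-1 carrying integrase substitutions engineered into the pol gene. The assay measures inhibition of viral outgrowth in MT-2 cell culture, and the value is reported as EC50.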

[7] = system: Human immunodeficiency virus 1; test: Antiviral activity against HIV-1 NL4-3 harboring integrase T124A mutant infected in human MT2 cells after 5 days by dual luciferase reporter gene assay; assay type: functional, organism-based; settings: Human immunodeficiency virus 1, NL4-3, MT2, 120 h; method in brief: as §2
[8] = system: Human immunodeficiency virus 1; test: Antiviral activity against HIV-1 NL4-3 harboring integrase T125A mutant infected in human MT2 cells after 5 days by dual luciferase reporter gene assay; assay type: functional, organism-based; settings: Human immunodeficiency virus 1, NL4-3, MT2, 120 h; method in brief: as §2
[9] = system: Human immunodeficiency virus 1; test: Antiviral activity against HIV-1 NL4-3 harboring integrase T124A/T125N double mutant infected in human MT2 cells after 5 days by dual luciferase reporter gene assay; assay type: functional, organism-based; settings: Human immunodeficiency virus 1, NL4-3, MT2, 120 h; method in brief: as §2
[10] = system: Human immunodeficiency virus 1; test: Antiviral activity against HIV-1 NL4-3 harboring integrase T124A/T125A double mutant infected in human MT2 cells after 5 days by dual luciferase reporter gene assay; assay type: functional, organism-based; settings: Human immunodeficiency virus 1, NL4-3, MT2, 120 h; method in brief: as §2
[11] = Oral bioavailability in rat at 5 mg/kg by LC-MS/MS analysis; assay type: ADME, organism-based; settings: in vivo; method in brief: as §1
[12] = Metabolic stability in rat liver microsomes assessed as parent compound remaining at 0.5 uM after 10 mins in presence of NADPH by LC-MS/MS analysis; assay type: ADME, Microsome; settings: read-out: Stability
Method in brief: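 Rat liver microsomes, compound at 0.5 μM, incubated 10 minutes. Read-out is percent of parent remaining.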

Structure (SMILES)	EC50 [1]	CC50 at 96 h [2]	IC50 [3]	clearance [4]	Vd [5]	also measured
Cc1ccc(-c2c(C(OC(C)(C)C)C(=O)O)c(C)nc3ccccc23)cc1 (stereo not drawn)	150 nM	> 40000 nM				
Cc1ccc(CCCN2CCc3nc(C)c([C@H](OC(C)(C)C)C(=O)O)c(-c4cc(F)c5c(c4C)CCCO5)c3C2)cc1F	1 nM	> 40000 nM	11 nM			
Cc1ccc(-c2c3c(nc(C)c2C(OC(C)(C)C)C(=O)O)CCN(c2cccc(-c4ccccc4)c2)C3)cc1 (stereo not drawn)	280 nM	> 40000 nM	430 nM			
Cc1nc2c(c(-c3cc(F)c4c(c3C)CCCO4)c1[C@H](OC(C)(C)C)C(=O)O)CN(CCCc1ccccc1F)CC2	1 nM	> 40000 nM	8 nM			
Cc1ccc(-c2c3c(nc(C)c2[C@H](OC(C)(C)C)C(=O)O)CCN(C(=O)CCc2ccccc2)C3)cc1	340 nM	> 40000 nM	760 nM	163 mL/min/kg	2 L/kg	
Cc1ccc(-c2c3c(nc(C)c2[C@H](OC(C)(C)C)C(=O)O)CCN(C(=O)NCc2ccccc2)C3)cc1	500 nM	> 40000 nM	310 nM			
Cc1ccc(-c2c3c(nc(C)c2[C@H](OC(C)(C)C)C(=O)O)CCN(CCCc2ccccc2)C3)cc1	10 nM	> 40000 nM	70 nM	171 mL/min/kg	16 L/kg	EC50 [6]: 20 nM; EC50 [7]: 17 nM; EC50 [8]: 21 nM; EC50 [9]: 31 nM; EC50 [10]: 34 nM
Cc1ccc(-c2c3c(nc(C)c2[C@H](OC(C)(C)C)C(=O)O)CCN(c2ccc(-c4ccccc4)cc2)C3)cc1	320 nM	> 40000 nM	220 nM			
Cc1ccc(-c2c3c(nc(C)c2[C@H](OC(C)(C)C)C(=O)O)CCN(Cc2ccccc2)C3)cc1	300 nM	> 40000 nM	830 nM	21 mL/min/kg	7 L/kg	bioavailability [11]: 35%
Cc1ccccc1CCCN1CCc2nc(C)c([C@H](OC(C)(C)C)C(=O)O)c(-c3cc(F)c4c(c3C)CCCO4)c2C1	2 nM	> 40000 nM	19 nM			
CC(=O)N1CCc2nc(C)c(C(OC(C)(C)C)C(=O)O)c(-c3ccc(C)cc3)c2C1 (stereo not drawn)	1900 nM	> 40000 nM	17000 nM			
Cc1ccc(-c2c3c(nc(C)c2[C@H](OC(C)(C)C)C(=O)O)CCN(CCOc2ccccc2)C3)cc1	200 nM	> 40000 nM	170 nM			
Cc1ccc(-c2c3c(nc(C)c2C(OC(C)(C)C)C(=O)O)CCN(Cc2ccccc2-c2ccccc2)C3)cc1 (stereo not drawn)	70 nM	> 40000 nM	80 nM	24 mL/min/kg	9 L/kg	bioavailability [11]: 25%
Cc1ccc(-c2c3c(nc(C)c2C(OC(C)(C)C)C(=O)O)CCN(CCCC2CCCC2)C3)cc1 (stereo not drawn)	39 nM	> 40000 nM	240 nM	152 mL/min/kg	66 L/kg	bioavailability [11]: 32%
Cc1ccc(-c2c3c(nc(C)c2[C@H](OC(C)(C)C)C(=O)O)CCN(C(=O)OCc2ccccc2)C3)cc1	230 nM	> 40000 nM	140 nM	118 mL/min/kg	19 L/kg	bioavailability [11]: 71%
COC(=O)N1CCc2nc(C)c(C(OC(C)(C)C)C(=O)O)c(-c3ccc(C)cc3)c2C1 (stereo not drawn)	1600 nM	> 40000 nM	4200 nM			
Cc1nc2c(c(-c3cc(F)c4c(c3C)CCCO4)c1[C@H](OC(C)(C)C)C(=O)O)CN(CCCc1ccccc1)CC2	4 nM	> 40000 nM	16 nM	82 mL/min/kg	6 L/kg	bioavailability [11]: 10%; EC50 [6]: 6 nM; remaining at 10 min, 0.5 µM [12]: 78%; EC50 [8]: 7 nM; EC50 [10]: 6 nM
CCCCCN1CCc2nc(C)c(C(OC(C)(C)C)C(=O)O)c(-c3ccc(C)cc3)c2C1 (stereo not drawn)	210 nM	> 40000 nM	1100 nM			
Cc1ccc(-c2c3c(nc(C)c2[C@H](OC(C)(C)C)C(=O)O)CCN(CCc2ccccc2)C3)cc1	240 nM	> 40000 nM	850 nM			
Cc1ccc(-c2c3c(nc(C)c2[C@H](OC(C)(C)C)C(=O)O)CCN(C/C=C/c2ccccc2)C3)cc1	120 nM	> 40000 nM	160 nM			
Cc1ccc(-c2c3c(nc(C)c2C(OC(C)(C)C)C(=O)O)CCN(C)C3)cc1 (stereo not drawn)	2100 nM	> 40000 nM	5800 nM			
Cc1ccc(-c2c3c(nc(C)c2C(OC(C)(C)C)C(=O)O)CCN(S(C)(=O)=O)C3)cc1 (stereo not drawn)	2600 nM	> 40000 nM	2200 nM			
Cc1cccc(CCCN2CCc3nc(C)c([C@H](OC(C)(C)C)C(=O)O)c(-c4cc(F)c5c(c4C)CCCO5)c3C2)c1	2 nM	> 40000 nM	29 nM			
Cc1nc2c(c(-c3cc(F)c4c(c3C)CCCO4)c1[C@H](OC(C)(C)C)C(=O)O)CN(CCCc1cccc(F)c1)CC2	4 nM	> 40000 nM	44 nM			
Cc1ccc(-c2c3c(nc(C)c2[C@H](OC(C)(C)C)C(=O)O)CCN(c2ccccc2)C3)cc1	470 nM	> 40000 nM	230 nM	24 mL/min/kg	3 L/kg	
Cc1nc2c(c(-c3cc(F)c4c(c3C)CCCO4)c1[C@H](OC(C)(C)C)C(=O)O)CN(CCCc1ccc(F)cc1)CC2	4 nM	> 40000 nM	15 nM	92 mL/min/kg	1 L/kg	bioavailability [11]: 10%; remaining at 10 min, 0.5 µM [12]: 78%
Cc1ccc(CCCN2CCc3nc(C)c([C@H](OC(C)(C)C)C(=O)O)c(-c4cc(F)c5c(c4C)CCCO5)c3C2)cc1	2 nM	> 40000 nM	12 nM			
Cc1nc2c(c(-c3cc(F)c4c(c3C)CCCO4)c1[C@H](OC(C)(C)C)C(=O)O)CN(CC1CC1c1ccccc1)CC2 (mixture of isomers)	5 nM	> 40000 nM	24 nM			
Cc1nc2c(c(-c3cc(F)c4c(c3C)CCCO4)c1[C@H](OC(C)(C)C)C(=O)O)CN(CCCc1ccncc1)CC2 (single isomer, unassigned; atropisomer)	58 nM	> 40000 nM	40 nM			
Cc1nc2ccccc2c(-c2ccc3c4c(ccnc24)CCO3)c1[C@H](OC(C)(C)C)C(=O)O [BI-224436]	52 nM	> 40000 nM	71 nM			
